Experiments:
[1] = Adverse events, DDI evaluation period; format: in vivo, human (patients with solid tumors)
CYP2C8 [2] = molecular target: T1, CYP2C8 (Homo sapiens, UniProt P10632); experiment: Clinical DDI: pioglitazone plasma PK with and without TAS-115; conditions: oral, 15 mg
T1 sequence (P10632 1-490): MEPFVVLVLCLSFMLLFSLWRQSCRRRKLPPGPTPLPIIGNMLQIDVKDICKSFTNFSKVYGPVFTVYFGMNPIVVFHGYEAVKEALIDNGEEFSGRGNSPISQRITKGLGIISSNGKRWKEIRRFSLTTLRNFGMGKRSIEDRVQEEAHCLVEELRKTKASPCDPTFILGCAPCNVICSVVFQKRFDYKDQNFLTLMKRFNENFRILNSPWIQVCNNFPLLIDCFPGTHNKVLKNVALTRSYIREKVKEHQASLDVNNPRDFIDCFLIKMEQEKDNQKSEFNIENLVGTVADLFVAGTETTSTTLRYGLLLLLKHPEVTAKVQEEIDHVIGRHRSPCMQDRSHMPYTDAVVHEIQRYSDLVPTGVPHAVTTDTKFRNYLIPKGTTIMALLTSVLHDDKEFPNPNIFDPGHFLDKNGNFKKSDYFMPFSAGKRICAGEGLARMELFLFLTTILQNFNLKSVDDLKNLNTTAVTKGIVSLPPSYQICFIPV

[3] = TAS-115 trough plasma concentrations; format: in vivo, human (patients with solid tumors)
[4] = Adverse events, continuous administration period; format: in vivo, human (patients with solid tumors)
solid tumors = experiment: Anti-tumor efficacy, continuous administration period; format: in vivo, human (patients with solid tumors)
In short: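 Open-label single-arm multicenter study in Japan. Test compound 250 mg given orally, fasted, on 5 consecutive days from Day 1 of repeated 21-day cycles (2 days off), until discontinuation. Investigator-assessed per RECIST 1.1. ORR is the % with best response CR/PR; DCR is the % with CR/PR/SD. OS in osteosarcoma runs from enrollment to death from any cause, censored at the last recorded follow-up or observation.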

CYP2B6 = conditions: read-out: IC50, reversible inhibition; ref unpublished inhouse data; cited from earlier work
CYP2C8 [5] = conditions: read-out: IC50, reversible inhibition; ref unpublished inhouse data; cited from earlier work
CYP2C9 = conditions: read-out: IC50, reversible inhibition; ref unpublished inhouse data; cited from earlier work
CYP2C19 = conditions: read-out: IC50, reversible inhibition; ref unpublished inhouse data; cited from earlier work
CYP3A = conditions: time-dependent inhibition; ref unpublished inhouse data; cited from earlier work
[6] = After Administration of TAS-115, DDI period (N=18)
[7] = Before Administration of TAS-115 (N=18)
[8] = Entire DDI Evaluation Period (N=18)
[9] = Continuous Administration Period (N=18)
[10] = continuous administration period
[11] = All patients (N=16), efficacy-evaluable

CCc1ccc(CCOc2ccc(CC3SC(=O)NC3=O)cc2)nc1 (stereo not drawn) [Pioglitazone, pioglitazone, reference compound]
Any >=Grade 3 TRAEs Related to Pioglitazone [1, 6]: 0 (0.0) N (%)
Any TRAEs Related to Pioglitazone [1, 6]: 0 (0.0) N (%)
Any >=Grade 3 TRAEs Related to Pioglitazone [1, 7]: 0 (0.0) N (%)
Any TRAEs Related to Pioglitazone [1, 7]: 1 (5.6) N (%)
TRAE (Grade 1 diarrhoea) related to pioglitazone ([1]; DDI evaluation period, pioglitazone administered before TAS-115): one patient
Any >=Grade 3 TRAEs Related to Pioglitazone [1, 8]: 0 (0.0) N (%)
Any TRAEs Related to Pioglitazone [1, 8]: 1 (5.6) N (%)
AUC(0-inf) (CYP2C8 [2]): 7710 ng·h/mL
AUC(0-t) (CYP2C8 [2]): 6340 ng·h/mL
Cmax (CYP2C8 [2]): 635 ng/mL

CNC(=O)c1cc2c(Oc3ccc(NC(=S)NC(=O)Cc4ccccc4)cc3F)ccnc2cc1OC [TAS-115, pamufetinib]
trough plasma concentration, arithmetic mean (standard deviation) ([3]; Day 4, 250 mg once daily oral): 834.5 (318.68) ng/mL
trough plasma concentration, arithmetic mean (standard deviation) ([3]; Day 5, 250 mg once daily oral): 881.6 (378.03) ng/mL
concentration at 24 h ([3]; human, plasma, po, 250 mg): 576 ng/mL
Any >=Grade 3 TEAEs [1, 6]: 2 (11.1) N (%)
Any >=Grade 3 TRAEs [1, 6]: 1 (5.6) N (%)
Any >=Grade 3 TRAEs Related to TAS-115 [1, 6]: 1 (5.6) N (%)
Any SAEs [1, 6]: 0 (0.0) N (%)
Any TEAEs [1, 6]: 15 (83.3) N (%)
Any TEAEs Leading to Death [1, 6]: 0 (0.0) N (%)
Any TEAEs Leading to Discontinuation of Study Medication [1, 6]: 0 (0.0) N (%)
Any TEAEs Leading to Dose Interruption of TAS-115 [1, 6]: 0 (0.0) N (%)
Any TEAEs Leading to Dose Reduction of TAS-115 [1, 6]: 0 (0.0) N (%)
Any TRAEs [1, 6]: 15 (83.3) N (%)
Any TRAEs Leading to Death [1, 6]: 0 (0.0) N (%)
Any TRAEs Leading to Discontinuation of Study Medication [1, 6]: 0 (0.0) N (%)
Any TRAEs Related to TAS-115 [1, 6]: 14 (77.8) N (%)
Any TRAEs Related to TAS-115 Leading to Dose Interruption of TAS-115 [1, 6]: 0 (0.0) N (%)
Any TRAEs Related to TAS-115 Leading to Dose Reduction of TAS-115 [1, 6]: 0 (0.0) N (%)
Any Treatment-Related SAEs [1, 6]: 0 (0.0) N (%)
Grade 3 or higher TRAE (anaemia) attributed to TAS-115 ([1]; DDI evaluation period): one patient
patients reporting TEAEs ([1]; DDI evaluation period): 83.3%
patients with TRAEs ([1]; DDI evaluation period): 83.3%
patients with TRAEs related to TAS-115 ([1]; DDI evaluation period): 14 patients
patients with TEAEs of ≥ Grade 3 ([1]; DDI evaluation period, anemia and lipase increased): 11.1%
Any >=Grade 3 TEAEs [1, 8]: 2 (11.1) N (%)
Any >=Grade 3 TRAEs [1, 8]: 1 (5.6) N (%)
Any >=Grade 3 TRAEs Related to TAS-115 [1, 8]: 1 (5.6) N (%)
Any SAEs [1, 8]: 0 (0.0) N (%)
Any TEAEs [1, 8]: 15 (83.3) N (%)
Any TEAEs Leading to Death [1, 8]: 0 (0.0) N (%)
Any TEAEs Leading to Discontinuation of Study Medication [1, 8]: 0 (0.0) N (%)
Any TEAEs Leading to Dose Interruption of TAS-115 [1, 8]: 0 (0.0) N (%)
Any TEAEs Leading to Dose Reduction of TAS-115 [1, 8]: 0 (0.0) N (%)
Any TRAEs [1, 8]: 15 (83.3) N (%)
Any TRAEs Leading to Death [1, 8]: 0 (0.0) N (%)
Any TRAEs Leading to Discontinuation of Study Medication [1, 8]: 0 (0.0) N (%)
Any TRAEs Related to TAS-115 [1, 8]: 14 (77.8) N (%)
Any TRAEs Related to TAS-115 Leading to Dose Interruption of TAS-115 [1, 8]: 0 (0.0) N (%)
Any TRAEs Related to TAS-115 Leading to Dose Reduction of TAS-115 [1, 8]: 0 (0.0) N (%)
Any Treatment-Related SAEs [1, 8]: 0 (0.0) N (%)
Any >=Grade 3 TEAEs [4, 9]: 8 (44.4) N (%)
Any >=Grade 3 TRAEs Related to TAS-115 [4, 9]: 6 (33.3) N (%)
Any SAEs [4, 9]: 5 (27.8) N (%)
Any TEAEs [4, 9]: 18 (100.0) N (%)
Any TEAEs Leading to Death [4, 9]: 0 (0.0) N (%)
Any TEAEs Leading to Discontinuation of Study Medication [4, 9]: 1 (5.6) N (%)
Any TEAEs Leading to Dose Interruption of TAS-115 [4, 9]: 10 (55.6) N (%)
Any TEAEs Leading to Dose Reduction of TAS-115 [4, 9]: 1 (5.6) N (%)
Any TRAEs Leading to Death [4, 9]: 0 (0.0) N (%)
Any TRAEs Leading to Discontinuation of Study Medication [4, 9]: 1 (5.6) N (%)
Any TRAEs Related to TAS-115 [4, 9]: 17 (94.4) N (%)
Any TRAEs Related to TAS-115 Leading to Dose Interruption of TAS-115 [4, 9]: 9 (50.0) N (%)
Any TRAEs Related to TAS-115 Leading to Dose Reduction of TAS-115 [4, 9]: 1 (5.6) N (%)
Any Treatment-Related SAEs [4, 9]: 2 (11.1) N (%)
Grade 3 rash maculo-papular leading to discontinuation of TAS-115 [4, 10]: One patient
TEAE blood creatine phosphokinase (CK) increased [4, 10]: 27.8%
TRAE of ≥ Grade 3 related to TAS-115: anaemia [4, 10]: 11.1%
TRAE related to TAS-115: alanine aminotransferase increased [4, 10]: 33.3%
TRAE related to TAS-115: anemia [4, 10]: 27.8%
TRAE related to TAS-115: aspartate aminotransferase increased [4, 10]: 55.6%
TRAE related to TAS-115: blood CK increased [4, 10]: 27.8%
TRAE related to TAS-115: platelet count decreased [4, 10]: 22.2%
TRAE related to TAS-115: rash [4, 10]: 22.2%
criteria for severe drug-induced liver injury (Hy’s law) [4, 10]: No criteria for severe drug-induced liver injury (Hy’s law) were met
patients reporting TEAEs [4, 10]: 100%
patients requiring dose interruption by AEs [4, 10]: 55.6%
patients requiring dose reduction due to AEs related to TAS-115 [4, 10]: 5.6%
patients with SAEs [4, 10]: 27.8%
patients with TEAEs of ≥ Grade 3 [4, 10]: 44.4%
patients with TRAEs of ≥ Grade 3 related to TAS-115 [4, 10]: 33.3%
patients with TRAEs related to TAS-115 [4, 10]: 94.4%
deaths ([4]; continuous administration period or within 30 days following discontinuation): No deaths occurred
CR (solid tumors; [11]): 0 (0.0) N (%)
Disease control rate (CR+PR+SD) (solid tumors; [11]): 6 (37.5) N (%)
PD (solid tumors; [11]): 10 (62.5) N (%)
PR (solid tumors; [11]): 1 (6.3) N (%)
Progression-free survival, Censored (solid tumors; [11]): 2 (12.5) N (%)
Progression-free survival, Event (solid tumors; [11]): 14 (87.5) N (%)
Progression-free survival, Median (solid tumors; [11]): 2.1 month
Response rate (CR+PR) (solid tumors; [11]): 1 (6.3) N (%)
CR (solid tumors; Osteosarcoma (N=4)): 0 (0.0) N (%)
Disease control rate (CR+PR+SD) (solid tumors; Osteosarcoma (N=4)): 2 (50.0) N (%)
Overall survival, Censored (solid tumors; Osteosarcoma (N=4)): 1 (25.0) N (%)
Overall survival, Event (solid tumors; Osteosarcoma (N=4)): 3 (75.0) N (%)
Overall survival, Median (solid tumors; Osteosarcoma (N=4)): 13.8 month
PD (solid tumors; Osteosarcoma (N=4)): 2 (50.0) N (%)
PR (solid tumors; Osteosarcoma (N=4)): 1 (25.0) N (%)
Progression-free survival, Censored (solid tumors; Osteosarcoma (N=4)): 0 (0.0) N (%)
Progression-free survival, Event (solid tumors; Osteosarcoma (N=4)): 4 (100.0) N (%)
Progression-free survival, Median (solid tumors; Osteosarcoma (N=4)): 7.0 month
Response rate (CR+PR) (solid tumors; Osteosarcoma (N=4)): 1 (25.0) N (%)
DCR (solid tumors; patients with solid tumors, 16 evaluable): 37.5%
IC50 (CYP2B6): 6.03 µM
IC50 (CYP2C8 [5]): 0.563 µM
IC50 (CYP2C9): 2.03 µM
IC50 (CYP2C19): 4.23 µM
concentration of the inhibitor required to achieve 50% of the maximum inactivation rate (CYP3A): 28.5 µmol/L
maximum inactivation rate constant (CYP3A): 0.0650 min⁻¹

— PMC12823633 (Cancer Chemotherapy and Pharmacology, 2026)
